ChEMBL document CHEMBL1148937, “Anti-inflammatory phloroglucinols and terpenoids from Garcinia subelliptica” (J Nat Prod, 2004)
pIC50: −log10 of the molar value.

Tests used:
RAW264.7 [1] = assay: Antiinflammatory activity against mouse RAW264.7 cells assessed as inhibition of LPS-induced nitrite accumulation after 24 hrs; format: functional, cell-based; settings: RAW264.7, 24 h
Method in brief: (§1)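 RAW 264.7 macrophage-like cells stimulated with LPS (1 µg/mL) for 24 h. Nitrite accumulated in the medium was measured by Griess reaction as an index of NO production. IC50 in µM; % inhibition is reported when 50% inhibition was not reached at the top concentration. Means ± SEM, n = 3-5.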

N9 [2] = assay: Antiinflammatory activity against mouse N9 cells assessed as inhibition of LPS/IFN-gamma-induced nitrite accumulation after 24 hrs; settings: N9, 24 h
Mast cell [3] = assay: Inhibition of compound 48/80-stimulated beta-glucuronidase release in rat peritoneal mast cell; format: functional, cell-based
Mast cell [4] = assay: Inhibition of compound 48/80-stimulated histamine release in rat mast cell; format: functional, cell-based
Neutrophil = assay: Induction of fMLP/CB-stimulated superoxide anion generation in rat neutrophil; format: functional, cell-based
Method in brief: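 Rat neutrophils stimulated with fMLP (0.3 µM) plus cytochalasin B (5 µg/mL). Superoxide anion generation measured across a concentration range of test agent.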

RAW264.7 [5] = assay: Antiinflammatory activity against mouse RAW264.7 cells assessed as inhibition of LPS-induced TNFalpha production at 30 uM; format: functional
Method in brief: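 TNF-α production in the culture medium of LPS-stimulated RAW 264.7 cells, with test agent at 30 µM. Expressed as % inhibition.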

Mast cell [6] = assay: Inhibition of compound 48/80-stimulated beta-glucuronidase release in rat mast cell at >30 uM; format: functional
Mast cell [7] = assay: Inhibition of compound 48/80-stimulated histamine release in rat mast cell at >30 uM; format: functional
RAW264.7 [8] = assay: Antiinflammatory activity against mouse RAW264.7 cells assessed as inhibition of LPS-induced nitrite accumulation at >30 uM after 24 hrs; format: functional; method in brief: as §1
N9 [9] = assay: Antiinflammatory activity against mouse N9 cells assessed as inhibition of LPS/IFN-gamma-induced nitrite accumulation at >30 uM after 24 hrs; format: functional
Method in brief: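 N9 microglial cells stimulated with LPS (10 ng/mL) plus IFN-γ (10 U/mL) for 24 h. NO production measured as nitrite accumulation in the medium by Griess reaction. IC50 in µM; where 50% inhibition was not reached at the highest concentration, % inhibition is given. Means ± SEM, n = 3-5.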

SMILES	pIC50 (RAW264.7 [1])	pIC50 (N9 [2])	pIC50 (Mast cell [3])	pIC50 (Mast cell [4])	Activity (Neutrophil)	inhibition at 30 µM (RAW264.7 [5]) [%]	inhibition (INH) (Mast cell [6]) [%]	inhibition (INH) (Mast cell [7]) [%]	inhibition (INH) (RAW264.7 [8]) [%]	inhibition (INH) (N9 [9]) [%]
CC(=N)NCc1cccc(CN)c1 [1400W]	5.54	5.20								
CC(C)=CC[C@H]1C[C@]2(C(=O)C(C)C)C(=O)[C@@](CC=C(C)C)(C(=O)C3=C2O[C@@H](C(C)(C)O)C3)C1(C)C [GARCINIELLIPTONE L]	4.64	4.89	4.64	< 4.52	Dose-dependent effect	32.1				
CCN(CC)CCCC(C)Nc1c2ccc(Cl)cc2nc2ccc(OC)cc12 (configuration not stated) [QUINACRINE]			4.86	4.63						
CC(C)=CC[C@H]1C[C@]2(C(=O)C(C)C)C(=O)[C@@](CC=C(C)C)(C(=O)C3=C2O[C@H](C(C)(C)O)C3)C1(C)C [GARCINIELLIPTONE M]	4.82	< 4.52	4.87	4.72	Dose-dependent effect	36.9				
CC(C)=CC[C@H]1C[C@@H](CC=C(C)C)C(C)(C)[C@@H](C(=O)C(C)C)C1=O [GARCINIELLIPTONE N]	< 4.52	< 4.52	< 4.52	< 4.52			30.2	13.7	5.7	34.5
COC(=O)[C@]1(CC=C(C)C)C[C@@H](CC=C(C)C)C(C)(C)[C@@H](C(=O)C(C)C)C1=O [GARCINIELLIPTONE O]	< 4.52	< 4.52	< 4.52	< 4.52			43.9	32.8	22.1	34.6
